Active and inactive are the calls of the source. No cut-off for these calls is given here.
Legend:
[1] = molecular target: T1, Geranylgeranyl pyrophosphate synthase (Homo sapiens, UniProt O95749); assay: Inhibition of recombinant GGDPS (unknown origin) using FPP and [14C] IPP as substrate preincubated for 10 mins followed by substrate addition measured after 30 mins by liquid scintillation counting method
T1 sequence (O95749 whole entry): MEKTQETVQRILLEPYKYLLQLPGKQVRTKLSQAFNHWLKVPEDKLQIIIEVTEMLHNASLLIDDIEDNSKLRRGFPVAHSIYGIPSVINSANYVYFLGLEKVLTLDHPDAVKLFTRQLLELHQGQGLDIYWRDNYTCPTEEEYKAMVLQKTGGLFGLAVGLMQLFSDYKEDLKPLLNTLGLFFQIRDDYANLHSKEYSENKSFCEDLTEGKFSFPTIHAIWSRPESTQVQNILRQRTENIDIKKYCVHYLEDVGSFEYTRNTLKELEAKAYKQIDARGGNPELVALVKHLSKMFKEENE
Method in brief: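 In the enzyme assay, each compound was tested in duplicate at multiple concentrations, with three independent experiments. IC50 values were derived from concentration-response curve analysis.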

[2] = molecular target: T2, Geranylgeranyl pyrophosphate synthase (Homo sapiens) (UniProt O95749); assay: Inhibition of GGDPS in human RPMI-8226 cells assessed as lowest effective concentration required to show unmodified Rap1a band up to 100 uM after 48 hrs by immunoblot analysis; format: cell-based; details: dose microM <=100, time 48.0 hrs
T2 sequence (whole entry): T1 sequence (O95749 whole entry)
Method in brief: (§1)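 LEC is the lowest concentration giving both a visible unmodified Rap1a band and a statistically significant rise in lambda light chain (ELISA, two-tailed t-test, p<0.05). RPMI-8226 cells were treated for 48 h. The Rap1a antibody detects only unmodified Rap1a, with β-tubulin as loading control. Lysates were made in RIPA buffer and normalised by BCA.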

RPMI-8226 = assay: Cytotoxicity against human RPMI-8226 cells assessed as decrease in cell viability at 10 to 100 uM measured after 48 hrs by MTT assay; format: functional, cell-based; details: dose 10-100 µM
Method in brief: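 RPMI-8226 myeloma cells seeded at 2.5 × 10^4 cells per 100 μL well and exposed to compound for 48 h, then MTT read-out. Absorbance of solvent-only control cells set as 100% MTT activity. Data expressed as percentage of control, mean ± SD, n=4.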

[3] = molecular target: T2, Geranylgeranyl pyrophosphate synthase (Homo sapiens); assay: Inhibition of GGDPS in human RPMI-8226 cells assessed as disruption of farnesylation at 0.05 to 0.5 uM measured after 48 hrs by immunoblot analysis; format: cell-based; details: dose 0.05-0.5 µM
Method in brief: (§2)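 H-Ras farnesylation was checked by immunoblot after RPMI-8226 cells (ATCC) were exposed to compound for 48 h, with lovastatin 10 μM as positive control. Whole-cell RIPA lysates with protease/phosphatase inhibitors were protein-normalised by BCA, run on SDS-PAGE and transferred to PVDF. Blots were probed for H-Ras with β-tubulin as loading control and detected with HRP secondary/ECL. Gels are representative of three independent studies.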

[4] = molecular target: T2, Geranylgeranyl pyrophosphate synthase (Homo sapiens); assay: Inhibition of GGDPS in human RPMI-8226 cells assessed as lowest effective concentration required to show unmodified Rap1a band after 48 hrs by immunoblot analysis; format: cell-based; method in brief: as §1
[5] = molecular target: T2, Geranylgeranyl pyrophosphate synthase (Homo sapiens); assay: Inhibition of GGDPS in human RPMI-8226 cells assessed as disruption of farnesylation at 0.1 to 1 uM measured after 48 hrs by immunoblot analysis; format: cell-based; details: dose 0.1-1 µM; method in brief: as §2
[6] = molecular target: T2, Geranylgeranyl pyrophosphate synthase (Homo sapiens); assay: Inhibition of GGDPS in human RPMI-8226 cells assessed as increase in intracellular lambda chain level after 48 hrs by ELISA; format: cell-based
Method in brief: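 Intracellular lambda light chain was quantified by ELISA in the same 48 h RPMI-8226 lysates prepared for immunoblotting, with lovastatin 10 μM as positive control. Values are percentage of untreated control, mean ± SD, n=3. Two-tailed t-test against untreated cells, significance at p<0.05.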

With `C=C(Cc1cn(C/C=C(\C)CCC=C(C)C)nn1)P(=O)(O)O` the IC50 [1] was over 100000 nM, the inhibition [2] was “inactive” and the Activity (RPMI-8226) was “inactive”.

With `CC(C)=CCC/C(C)=C/Cn1cc(CC(O)(P(=O)(O)O)P(=O)(O)O)nn1` the inhibition [3] was “inactive”, the LED [4] was 0.1 µM and the Activity (RPMI-8226) was “Active”.

For `CC(C)=CCC/C(C)=C/Cn1cc(C2CC2(P(=O)(O)O)P(=O)(O)O)nn1` (stereo not given), the LED [4] was 0.5 µM, the IC50 [1] was 1600 nM and the inhibition [5] was “inactive”. For the same molecule, the Activity (RPMI-8226) was “Active”.

For `CC(C)=CCC/C(C)=C/Cn1cc(CC(C)(P(=O)(O)O)P(=O)(O)O)nn1`, the LED [4] was 0.1 µM and the IC50 [1] was 1300 nM.

For `CC(C)=CCC/C(C)=C/Cn1cc(CCP(=O)(O)O)nn1`, the IC50 [1] was over 100000 nM, the inhibition [2] was “inactive” and the Activity (RPMI-8226) was “inactive”.

`CC(C)=CCC/C(C)=C/Cn1cc(C=C(P(=O)(O)O)P(=O)(O)O)nn1` was tested, and the LED [4] was 0.25 µM, the IC50 [1] was 2700 nM and the inhibition [5] was “inactive”. The Activity (RPMI-8226) was “Active”.

`CCC(Cc1cn(C/C=C(\C)CCC=C(C)C)nn1)(P(=O)(O)O)P(=O)(O)O` showed an LED [4] of 2.5 µM and an IC50 [1] of 5900 nM.

With `CC(C)=CCC/C(C)=C/Cn1cc(CC(P(=O)(O)O)P(=O)(O)O)nn1` the LED [4] was 0.5 µM.

In the case of `CC(C)=CCC/C(C)=C/Cn1cc(CC(CN)(P(=O)(O)O)P(=O)(O)O)nn1`, the LED [4] is reported as 0.5 µM, the IC50 [1] is reported as 2000 nM and the Activity (RPMI-8226) is reported as “Active”.

In the case of `CC(C)=CCC/C(C)=C/Cn1cc(CC(F)(P(=O)(O)O)P(=O)(O)O)nn1`, the LED [4] is reported as 0.25 µM, the IC50 [1] is reported as 3000 nM and the inhibition [6] is reported as “Active”. The inhibition [5] was “inactive” and the Activity (RPMI-8226) was “Active”.

Source: ChEMBL document CHEMBL4811322, “Impact of α-modifications on the activity of triazole bisphosphonates as geranylgeranyl diphosphate synthase inhibitors” (Bioorg Med Chem, 2021)
